Results on 81 compounds are retold here after ChEMBL document CHEMBL5137045, “Discovery of 2-(furan-2-ylmethylene)hydrazine-1-carbothioamide derivatives as novel inhibitors of SARS-CoV-2 main protease” (Eur J Med Chem, 2022).

The structures appear in SMILES notation.

For the assay, the target named is Replicase polyprotein 1ab (Severe acute respiratory syndrome coronavirus 2) (UniProt P0DTD1). The assay is described as follows: Inhibition of SARS CoV-2 main protease at 50 uM using DABCYL-KTSAVLQSGFRKM-E(EDANS)-NH2 as substrate preincubated for 30 mins followed by substrate addition and measured after 20 mins relative to control. Conditions: time 50.0 min. Put shortly: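 FRET protease assay in 40 mM PBS, 100 mM NaCl, 1 mM EDTA, 0.1% Triton, pH 7.3. M^pro (0.5 μM) was preincubated with inhibitor 30 min at room temperature, then 20 μM substrate was added. Cleavage fluorescence (ex 360/em 460 nm) was read for 20 min. This covers preliminary screening and IC50; IC50 from Hill1 fit.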
`O=C(O)c1cc(N/N=C/c2ccc(-c3ccc(Cl)c(C(=O)O)c3)o2)ccc1Cl` displayed an inhibition of 28.2%.

Compound `O=C(O)c1cccc(-c2ccc(/C=N/n3cnc4sc5c(c4c3=O)CCCC5)o2)c1` yielded an inhibition of 30%.

As to `Cc1c(NC(=S)NCc2ccco2)c(=O)n(-c2ccccc2)n1C`, the inhibition was < 20%. As to `O=C1NC(=S)N/C1=C/c1ccc(-c2ccccc2C(=O)O)o1`, the inhibition was < 20%. The compound `O=C(Cn1c2ccccc2c(=O)c2ccccc21)N/N=C/c1ccc(-c2ccccc2)o1` displayed an inhibition of 21.3%. Compound `O=C(N/N=C/c1ccc(-c2cccc(C(=O)O)c2)o1)Nc1ccc(Cl)cc1` came in with an inhibition of 44.6%.

With `N=C1S/C(=C/c2ccc(-c3cccc(C(=O)O)c3)o2)C(=O)N1c1nonc1N`, the inhibition was determined as 30.3%.

`Cc1c(NC(=S)N(C)CCC#N)c(=O)n(-c2ccccc2)n1C`: the inhibition is < 20%. With `Cc1c(NC(=S)NC(=O)c2ccc(Cl)cc2)c(=O)n(-c2ccccc2)n1C`, the inhibition was < 20%. For `Nc1nnnn1CC(=O)N/N=C/c1ccc(-c2ccccc2C(=O)O)o1` the value was 34.5%.

With `O=C(O)c1cccc(-c2ccc(/C=c3/sc4nc5ccccc5n4c3=O)o2)c1`, the inhibition is < 20%. The compound `O=C(CSc1nnnn1-c1ccccc1)N/N=C/c1ccc(-c2ccccc2C(=O)O)o1` displayed an inhibition of 45.3%. For `Cc1c(C(=O)N/N=C/c2ccc(-c3ccc(Cl)c(C(=O)O)c3)o2)sc(N)c1C#N` the value was 35.8%; for `Cc1c(NC(N)=S)c(=O)n(-c2ccccc2)n1C`, < 20%; for `Cc1cccc(C)c1OCC(=O)N/N=C/c1ccc([N+](=O)[O-])o1`, < 20%. The compound `NC(=S)N/N=C/c1ccc(-c2ccc(Cl)c(Cl)c2)o1` registered an inhibition of 49.8%. With `Cc1c(NC(=S)NC(=O)c2ccc(F)cc2)c(=O)n(-c2ccccc2)n1C`, the inhibition is < 20%. `N#Cc1c(/N=C/c2ccc(-c3ccc(Cl)c(C(=O)O)c3)o2)sc2c1CCCC2`: the inhibition was < 20%.

In turn, `O=C(CNc1ccc2ccccc2c1)N/N=C/c1ccc(-c2ccc([N+](=O)[O-])cc2)o1` had an inhibition of 23%. `Cc1cccc(NC(=O)CN2C(=O)N/C(=C\c3ccc(-c4cccc(C(=O)O)c4)o3)C2=O)c1` yielded an inhibition of 24.2%.

Turning to `CCOC(=O)N/N=C/c1ccc(-c2cccc(C(=O)O)c2)o1`, the inhibition is 29.4%.

Turning to `O=C(Cn1c2ccccc2c(=O)c2ccccc21)N/N=C/c1ccc(-c2ccc(O)c(C(=O)O)c2)o1`, the inhibition is 54.5%. In the case of `Nc1nonc1-c1nc2ccccc2n1CC(=O)N/N=C/c1ccc(-c2cccc(C(F)(F)F)c2)o1`, the inhibition came out at 25.5%. Take `NC(=O)N/N=C/c1ccc(-c2ccc([N+](=O)[O-])cc2)o1`: the inhibition was < 20%. On to `COc1ccc(-c2ccc(/C=N/NC(=O)Cn3c(-c4nonc4N)nc4ccccc43)o2)c([N+](=O)[O-])c1`, for which the inhibition is < 20%. `Cc1c(NC(=S)NC(=O)c2cccc(I)c2)c(=O)n(-c2ccccc2)n1C`: the inhibition is < 20%. The compound `COc1ccc(/N=C2/S/C(=C\c3ccc(-c4ccc(Cl)c(C(=O)O)c4)o3)C(=O)N2C)cc1` returned an inhibition of 27.1%.

Take `Cc1cc(C(=O)O)ccc1-c1ccc(/C=N/NC(=S)NCc2ccccc2)o1`: the inhibition was 55.9%. For `O=[N+]([O-])c1cccc(-c2ccc(/C=N/NC(=S)NC3CCS(=O)(=O)C3)o2)c1` (stereo unspecified), the inhibition stood at 30.2%.

Regarding `Cc1c(NC(=S)N/N=C/C(Cl)=C/c2ccc([N+](=O)[O-])cc2)c(=O)n(-c2ccccc2)n1C`, the inhibition was found to be 21.2%.

`NC(=S)N/N=C/c1ccc(-c2cccc3ccccc23)o1` registered an inhibition of 73.2%. To `O=C(COCc1ccccc1Cl)N/N=C/c1ccc(-c2ccc([N+](=O)[O-])cc2)o1` belongs 23.3%; to `Cc1cc(-c2ccc(/C=N/NC(=O)C(NC(=O)Cc3ccco3)C(C)C)o2)cc([N+](=O)[O-])c1C` (stereo unspecified), 62.8%.

As to `COCc1c(Br)c(C)nc(OCC(=O)N/N=C/c2ccc(-c3ccc(Cl)c(C(=O)O)c3)o2)c1C#N`, the inhibition is 38.3%. For `C=CCNC(=S)N/N=C/c1ccc(-c2ccccc2[N+](=O)[O-])o1`, the inhibition came out at 28.4%. For `COCc1cc(C)nc(OCC(=O)N/N=C/c2ccc(-c3cccc(C(=O)O)c3)o2)c1C#N` the value was 37.3%; for `O=C(O)c1cccc(-c2ccc(/C=N/Nc3nc(N4CCCC4)nc(N4CCCC4)n3)o2)c1`, < 20%; for `O=C(O)c1ccc(-c2ccc(/C=N/NC(=S)Nc3ccc(Cl)cc3)o2)cc1`, 27.5%. Regarding `CSC1=NSC2=NC(=O)/C(=C\c3ccc(-c4cccc(C(=O)O)c4)o3)C(=N)N12`, the inhibition was < 20%. For `O=C(O)c1ccc(-c2ccc(/C=N/NC(=S)Nc3cccc(C(F)(F)F)c3)o2)cc1` the value was 38.6%; for `O=C(Cn1c2ccccc2c(=O)c2ccccc21)N/N=C/c1ccc(-c2cccc([N+](=O)[O-])c2)o1`, 26.8%; for `Cc1c(NC(=S)N/N=C/c2ccc(-c3ccc(Br)cc3)o2)c(=O)n(-c2ccccc2)n1C`, 27.7%. Regarding `Cc1ccc(C(=O)NC(=S)Nc2c(C)n(C)n(-c3ccccc3)c2=O)cc1`, the inhibition was < 20%. `CCOC(=O)c1ccc(NC(=S)Nc2c(C)n(C)n(-c3ccccc3)c2=O)cc1`: the inhibition was < 20%. For `O=c1sn(-c2cccc3ccccc23)c(=O)n1Cc1ccccc1` the value was 98.6%; for `Cc1cc(-c2ccc(/C=N/NC(=O)Nc3ccccc3)o2)c(C)c([N+](=O)[O-])c1`, < 20%; for `Cc1c(NC(=S)N/N=C/c2ccccc2[N+](=O)[O-])c(=O)n(-c2ccccc2)n1C`, < 20%. To `O=C(O)c1cccc(-c2ccc(/C=N/NC(=O)C3COc4ccccc4O3)o2)c1` (stereo unspecified) belongs 33.7%; to `Cc1c(NC(=S)NC(=O)c2ccccc2)c(=O)n(-c2ccccc2)n1C`, < 20%; to `O=C(NCCCn1ccnc1)/C(=C\c1ccc(-c2cccc([N+](=O)[O-])c2)o1)NC(=O)c1ccccc1`, 28.8%. With `NC(=S)N/N=C/c1ccc(-c2ccc3ccccc3c2)o1`, the inhibition amounted to 54.1%. For `O=C1NN(c2ccc(F)cc2)C(=O)/C1=C\c1ccc(-c2cccc(C(=O)O)c2)o1` the value was 33.8%.

In the case of `Nc1nonc1-c1nc2ccccc2n1CC(=O)N/N=C/c1ccc(-c2ccc([N+](=O)[O-])cc2)o1`, the inhibition was 30.1%. Consider `O=C(CNC(=O)c1ccccc1F)N/N=C/c1ccc([N+](=O)[O-])o1`, for which the inhibition was < 20%. `Cc1cc(-c2ccc(/C=N/NC(=O)Cn3c(-c4nonc4N)nc4ccccc43)o2)ccc1[N+](=O)[O-]`: the inhibition was determined as 42.9%. Consider `CC1=CC2=NC(=O)/C(=C\c3ccc(-c4cccc(C(=O)O)c4)o3)C(=N)N2O1`, for which the inhibition was < 20%. `Cc1ccc([N+](=O)[O-])cc1-c1ccc(/C=N/NC(=O)Cn2c3ccccc3c(=O)c3ccccc32)o1` yielded an inhibition of 22.5%. With `O=C(Cn1c2ccccc2c(=O)c2ccccc21)N/N=C/c1ccc(-c2ccc([N+](=O)[O-])cc2)o1`, the inhibition was found to be 30%.

Take `O=[N+]([O-])c1cccc(-c2ccc(/C=N/NC(=S)Nc3ccccc3)o2)c1`: the inhibition was < 20%. Consider `Cc1c(NC(=S)NC(=O)COc2ccccc2)c(=O)n(-c2ccccc2)n1C`, for which the inhibition is < 20%. Turning to `CNC(=S)N/N=C/c1ccc(-c2cccc(C(=O)O)c2)o1`, the inhibition was determined as 22.2%. Compound `O=C(N/N=C/c1ccc(-c2ccc([N+](=O)[O-])cc2)o1)/C(=C\c1ccccc1O)NC(=O)c1ccccc1` registered an inhibition of 38.3%. Turning to `C/C(=N\NC(=S)Nc1c(C)n(C)n(-c2ccccc2)c1=O)c1cccc([N+](=O)[O-])c1`, the inhibition was < 20%. Turning to `O=C(O)c1cc(-c2ccc(/C=N/Nc3nc(Nc4ccccc4)nc(Nc4ccccc4)n3)o2)ccc1O`, the inhibition came out at 34.6%.

The compound `COc1ccccc1OCC(=O)N/N=C/c1ccc(-c2cccc([N+](=O)[O-])c2)o1` showed an inhibition of 24.2%. To `Cc1c(/N=C/c2ccc(-c3cccc([N+](=O)[O-])c3)o2)c(=O)n(-c2ccccc2)n1C` belongs < 20%; to `O=C(Cn1c2ccccc2c(=O)c2ccccc21)N/N=C/c1ccc(-c2cc([N+](=O)[O-])ccc2Cl)o1`, < 20%; to `COc1cccc(C(=O)NCC(=O)N/N=C/c2ccc([N+](=O)[O-])o2)c1`, < 20%. As for `O=C(N/N=C/c1ccc(-c2ccc([N+](=O)[O-])cc2)o1)c1cc2ccccc2cc1O`, the inhibition was < 20%. `Cc1ccc(OCC(=O)N/N=C/c2ccc(-c3cc([N+](=O)[O-])ccc3Cl)o2)c(C)c1`: the inhibition is < 20%. In turn, `COCc1c(Br)c(C)nc(OCC(=O)N/N=C/c2ccc(-c3cccc(C(=O)O)c3)o2)c1C#N` gave an inhibition of 32.9%. To `COc1c(C(=O)O)cccc1-c1ccc(/C=N/NC(N)=S)o1` belongs 79.8%; to `CC1=NN(c2ccc(C)c(Cl)c2)C(=O)/C1=C\c1ccc(-c2ccc(C(=O)O)cc2)o1`, < 20%. In turn, `O=[N+]([O-])c1ccc(-c2ccc(/C=N/c3cccc(-c4nc5ccccc5o4)c3)o2)cc1` came in with an inhibition of 21.3%. `O=C(O)c1ccc(-c2ccc(/C=N/NC(=S)NC3CCCCC3)o2)cc1` displayed an inhibition of 37.3%.

`COCc1cc(C)nc(OCC(=O)N/N=C/c2ccc(-c3ccc(C(=O)O)cc3)o2)c1C#N` gave an inhibition of 36.2%. To `NC(=S)N/N=C/c1ccc(-c2ccc(C(=O)O)cc2)cc1` belongs 64%; to `Nc1nonc1C(=O)N/N=C/c1ccc(-c2cccc([N+](=O)[O-])c2)o1`, 31.2%. `O=C(N/N=C/c1ccc([N+](=O)[O-])o1)c1c[nH]c2ccccc12`: the inhibition was < 20%.

The compound `C=CCNC(=S)N/N=C/c1ccc(-c2cc(C(=O)O)cc(C(=O)O)c2)o1` gave an inhibition of 34.2%. `Cc1c(N=C(S)Nc2ccccc2)c(=O)n(-c2ccccc2)n1C`: the inhibition was < 20%.

One may read the inhibition as the share of the control response that was lost under treatment. A lower inhibition goes with little suppression.
